The source made the active and inactive calls. The calls are words filed in the database; no cut-off is given here.
Assays:
[1] = test system: SU-DHL-1; assay: Induction of apoptosis in human SUDHL1 cells at 50 nM after 48 hrs by annexin V assay; assay type: functional
Summary of the method: (§1)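 Parental Ba/F3 (with IL-3), Ba/F3 NPM-ALK or SU-DHL-1 cells treated with 50 nM or DMSO for 48 h. Annexin V/7-AAD staining read by flow cytometry; percent Annexin V-positive cells counted.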

[2] = target: Signal transducer and activator of transcription 3 (Homo sapiens) (UniProt P40763); assay: Inhibition of STAT3 phosphorylation in human SUDHL1 cells; assay type: cell-based
Chain of Signal transducer and activator of transcription 3 (Homo sapiens) (P40763 whole entry): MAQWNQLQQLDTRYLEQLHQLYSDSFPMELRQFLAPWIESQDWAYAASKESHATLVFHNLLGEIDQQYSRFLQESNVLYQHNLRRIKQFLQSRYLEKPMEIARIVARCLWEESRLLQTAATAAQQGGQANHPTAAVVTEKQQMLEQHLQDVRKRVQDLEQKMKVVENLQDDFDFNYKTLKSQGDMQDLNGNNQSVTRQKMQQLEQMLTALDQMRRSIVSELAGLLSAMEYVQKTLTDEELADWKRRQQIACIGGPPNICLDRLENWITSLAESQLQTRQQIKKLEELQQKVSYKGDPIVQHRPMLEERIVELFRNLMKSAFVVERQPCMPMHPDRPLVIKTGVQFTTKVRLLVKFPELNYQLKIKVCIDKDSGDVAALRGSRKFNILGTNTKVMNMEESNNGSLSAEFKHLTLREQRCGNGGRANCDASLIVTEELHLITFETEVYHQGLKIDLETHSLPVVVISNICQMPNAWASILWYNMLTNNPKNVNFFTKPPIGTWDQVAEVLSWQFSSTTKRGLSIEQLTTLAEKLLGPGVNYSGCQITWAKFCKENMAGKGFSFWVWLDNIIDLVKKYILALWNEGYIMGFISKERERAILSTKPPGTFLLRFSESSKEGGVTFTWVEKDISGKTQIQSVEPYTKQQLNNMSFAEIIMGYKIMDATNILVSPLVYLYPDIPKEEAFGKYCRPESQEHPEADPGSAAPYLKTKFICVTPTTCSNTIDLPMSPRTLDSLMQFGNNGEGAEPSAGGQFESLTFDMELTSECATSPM
Summary of the method: (§2)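 Ba/F3 NPM-ALK, Karpas-299 or SU-DHL-1 cells treated for 4 h with DMSO or increasing concentrations. STAT3 and STAT5 phosphorylation read by Western blot of lysates.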

[3] = target: Signal transducer and activator of transcription 3 (Mus musculus) (UniProt P42227); assay: Inhibition of STAT3 in mouse Ba/F3 NPM-ALK cells at 50 nM; assay type: cell-based; conditions: TDE = time-dependent effect
Chain of Signal transducer and activator of transcription 3 (Mus musculus) (P42227 whole entry): as the sequence (P40763 whole entry) above, with E760D counted along it
Summary of the method: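 Ba/F3 NPM-ALK or Karpas-299 cells held at 50 nM for times from 15 min onward. Phospho-NPM-ALK and phospho-STAT3 read by Western blot.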

[4] = Antilymphomal activity against mouse Ba/F3 NPM-ALK cells xenografted in SCID beige mouse assessed as reduction in bioluminescence signal at 10 mg/kg, po once daily after 2 weeks relative to control; assay type: functional; set-up: scale not given: the % may be the effect or the level left
Summary of the method: (§3)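 Female Fox Chase SCID_Beige mice injected in the tail vein with 1 × 10⁶ luciferase-expressing Ba/F3 BCR-ABL or Ba/F3 NPM-ALK cells. From 72 h, 10 mg/kg given orally once daily in 10% 1-methyl-2-pyrrolidinone/90% PEG 300, or vehicle. Bioluminescence imaged after 2 weeks; spleens weighed.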

[5] = test system: BCR-ABL; assay: Antilymphomal activity against mouse Ba/F3 BCR-ABL cells xenografted in SCID beige mouse assessed as reduction in bioluminescence signal at 10 mg/kg, po once daily after 2 weeks; assay type: functional, organism-based; set-up: dose 10 mg/kg; summary of the method: as §3
[6] = test system: KARPAS-299; assay: Antilymphomal activity against human Karpas299 cells xenografted in SCID beige mouse assessed as reduction in NPM-ALK phosphorylation after 3.5 weeks of […] at 10 mg/kg for 3 days; assay type: functional, organism-based; set-up: dose 10 mg/kg
Summary of the method: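 Female Fox Chase SCID_Beige mice given 1 × 10⁶ Karpas-299 cells by tail vein. Treatment began at 3.5 weeks, once palpable lymphomas had formed. Drug at 10 mg/kg or vehicle for 3 days, 3 mice per arm. Killed 4 h after the third dose. Excised lymph nodes immunoblotted for NPM-ALK and Stat3 phosphorylation.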

[7] = Induction of apoptosis in mouse Ba/F3 NPM-ALK cells at 50 nM after 48 hrs by annexin V assay; assay type: functional; summary of the method: as §1
[8] = test system: Mus musculus; assay: Toxicity in mouse Ba/F3 NPM-ALK cells xenografted in SCID beige mouse assessed as reduction in spleen weight at 10 mg/kg, po; assay type: organism-based; set-up: dose 10 mg/kg, route oral; scale not given: the % may be the effect or the level left; conditions: in vivo
[9] = Cmax in human Karpas299 cells xenografted SCID beige mouse at 20 mg/kg, po; assay type: ADME, organism-based, KARPAS-299; set-up: dose 20 mg/kg, route oral; conditions: in vivo
Summary of the method: (§4)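 Mice given a single oral dose of 20 mg/kg as a solution in 10% 1-methyl-2-pyrrolidinone/90% PEG 300. Plasma levels measured to give Cmax, bioavailability and elimination half-life.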

[10] = target: T1, Signal transducer and activator of transcription 5A (Homo sapiens) (UniProt P42229); assay: Inhibition of STAT5 phosphorylation in human Karpas299 cells; assay type: cell-based; conditions: KARPAS-299; summary of the method: as §2
T1 sequence (whole entry): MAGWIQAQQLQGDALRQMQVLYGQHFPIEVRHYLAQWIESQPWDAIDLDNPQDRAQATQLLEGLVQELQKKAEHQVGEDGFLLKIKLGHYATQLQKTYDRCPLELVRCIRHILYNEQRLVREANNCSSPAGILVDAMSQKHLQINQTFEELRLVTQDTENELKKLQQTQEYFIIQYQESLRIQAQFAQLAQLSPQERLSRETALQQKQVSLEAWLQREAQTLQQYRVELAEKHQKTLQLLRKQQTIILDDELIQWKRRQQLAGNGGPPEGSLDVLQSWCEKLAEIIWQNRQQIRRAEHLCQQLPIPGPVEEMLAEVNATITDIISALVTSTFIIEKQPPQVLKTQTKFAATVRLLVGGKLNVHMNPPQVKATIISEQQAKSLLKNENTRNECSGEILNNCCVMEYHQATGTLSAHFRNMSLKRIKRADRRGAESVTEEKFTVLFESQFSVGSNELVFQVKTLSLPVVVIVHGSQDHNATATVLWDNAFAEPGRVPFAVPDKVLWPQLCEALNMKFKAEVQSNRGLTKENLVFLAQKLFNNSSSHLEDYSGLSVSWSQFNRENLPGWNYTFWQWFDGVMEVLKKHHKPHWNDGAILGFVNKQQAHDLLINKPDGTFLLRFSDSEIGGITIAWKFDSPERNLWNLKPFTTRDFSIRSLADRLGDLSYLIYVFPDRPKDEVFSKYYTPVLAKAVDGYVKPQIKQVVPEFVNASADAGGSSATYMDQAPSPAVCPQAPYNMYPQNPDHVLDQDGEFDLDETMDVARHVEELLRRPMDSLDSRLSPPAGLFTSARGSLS

[11] = test system: KARPAS-299; assay: Inhibition of human Karpas299 cells assessed as reduction in CD30 receptor expression on cell surface after 24 hrs; assay type: functional; set-up: scale not given: the % may be the effect or the level left
Summary of the method: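 Karpas-299 cells cultured with drug for 24 h. Surface CD30 receptor expression then measured.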

[12] = test system: BaF3; assay: Inhibition of mouse wild type BaF3/WT Luc+ cell proliferation; assay type: functional, cell-based
Summary of the method: (§5)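 Ba/F3 cells carrying luciferase, either parental (with IL-3) or transformed by NPM-ALK or TEL-kinase fusions, 25,000 per well with serial dilutions or DMSO for 2–3 days. Bright-Glo luminescence taken as proliferation/survival. IC50 from curve fit.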

[13] = test system: KARPAS-299; assay: Cell cycle arrest in human Karpas299 cells by accumulation in S phase at 25 nM after 72 hrs; assay type: functional
Summary of the method: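 Karpas-299 cells exposed to 25 nM or DMSO for 24, 48 and 72 h, then fixed, stained with propidium iodide and analyzed for cell cycle distribution by flow cytometry. Three separate experiments.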

[14] = test system: KARPAS-299; assay: Induction of apoptosis in human Karpas299 cells at 50 nM after 48 hrs by annexin V assay; assay type: functional; conditions: in the assay text read “72 hrs” for “48 hrs”
Summary of the method: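 Karpas-299 cells given 50 nM or DMSO, with flow cytometry every 24 h up to 72 h. Annexin V staining gave the percent of positive cells.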

[15] = test system: KARPAS-299; assay: Antiproliferative activity against human Karpas299 cells assessed as luciferase expression after 72 hrs; assay type: functional, cell-based; conditions: KARPAS-299, 72 h
Summary of the method: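 Luciferase-expressing Karpas-299 or SU-DHL-1 cells, 25,000 per well, exposed to serial dilutions or DMSO for 72 h. Bright-Glo luminescence normalized to DMSO wells as percent survival. IC50 from curve fit.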

[16] = Bioavailability in human Karpas299 cells xenografted SCID beige mouse at 20 mg/kg; assay type: ADME, organism-based, KARPAS-299; conditions: in vivo; summary of the method: as §4
[17] = Cytotoxicity against mouse parental Ba/F3 cells assessed as luciferase expression up to 1 uM after 2 to 3 days; assay type: cell-based; conditions: baf3; summary of the method: as §5

Activity [2]: Dose-dependent effect
Activity [3]: tde
Cmax [9]: 800 nM
Activity [10]: Dose-dependent effect
IC50 [12]: 2750 nM
IC50 [15]: 3 nM
bioavailability [16]: 60%
Compound: COc1cc(N2CCC(N3CCN(C)CC3)CC2)ccc1Nc1ncc(Cl)c(Nc2ccccc2S(=O)(=O)C(C)C)n1 [TAE-684]
Activity [1]: 70%
Activity [4]: >99%
Activity [5]: inactive
Activity [6]: Active
Activity [7]: 85%
Activity [8]: 80%
Activity [11]: 80%
Activity [13]: 14%
Activity [14]: 20%
Activity [17]: Not Active

Source: ChEMBL document CHEMBL1156430, “Identification of NVP-TAE684, a potent, selective, and efficacious inhibitor of NPM-ALK” (Proc Natl Acad Sci U S A, 2007)
